Source: ChEMBL document CHEMBL1123409, “Analogues of platelet activating factor. 4. Some modifications of the phosphocholine moiety” (J Med Chem, 1986)

How the values were obtained:
[1] = The ratio of (MABP / Platelet EC 50) x 10^-8
Oryctolagus cuniculus [2] = species on record: Oryctolagus cuniculus; experiment: The maximum aggregation response observed at 1e-5 M concentration of the compound; type: functional
Rattus norvegicus = experiment: Intravenous dose required to decrease mean arterial blood pressure (MABP) 50 mm Hg; type: functional
Outline: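 Spontaneously hypertensive rats, dosed intravenously. The dose that lowers mean arterial blood pressure by 50 mm Hg is read from the dose-response curve.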

Oryctolagus cuniculus [3] = species on record: Oryctolagus cuniculus; experiment: The maximum aggregation response observed at 1.6e-4 M concentration of the compound; type: functional
Oryctolagus cuniculus [4] = species on record: Oryctolagus cuniculus; experiment: Effective concentration required to produce 50% of maximum aggregation of platelets; type: functional, organism-based
Outline: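 Aggregation tested in rabbit platelet-rich plasma. In each experiment, a dose-response curve was built from six to eight doses spanning 10^-9 to 10^-4 M, with three to four replicates per dose level. EC50 is the molar concentration giving 50% of that analogue's own maximum aggregation response.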

Oryctolagus cuniculus [5] = species on record: Oryctolagus cuniculus; experiment: The maximum aggregation response observed at 5e-5 M concentration of the compound; type: functional
Oryctolagus cuniculus [6] = species on record: Oryctolagus cuniculus; experiment: The maximum aggregation response observed at 6.8e-6 M concentration of the compound; type: functional
Oryctolagus cuniculus [7] = species on record: Oryctolagus cuniculus; experiment: The maximum aggregation response observed at 1.7e-4 M concentration of the compound; type: functional
Oryctolagus cuniculus [8] = species on record: Oryctolagus cuniculus; experiment: The maximum aggregation response observed at 1e-6 M concentration of the compound; type: functional
[9] = The ratio of (MABP / Platelet EC 50) x 100; type: functional
Oryctolagus cuniculus [10] = species on record: Oryctolagus cuniculus; experiment: The maximum aggregation response observed at 1.8e-4 M concentration of the compound; type: functional
Oryctolagus cuniculus [11] = species on record: Oryctolagus cuniculus; experiment: The maximum aggregation response observed at 1.7e-4M concentration of the compound; type: functional
Oryctolagus cuniculus [12] = species on record: Oryctolagus cuniculus; experiment: The maximum aggregation response observed at 1.48e-5 M concentration of the compound; type: functional

Row | Structure (SMILES) | Ratio [1] | Dose (Rattus norvegicus) [µg/kg] | further results
1 | CCCCCCCCCCCCCCCCCCOCC(COP(=O)([O-])OCCCC[N+](C)(C)C)OC(C)=O (stereo not given) | 0.36 | 15.85 | Max aggregation response (Oryctolagus cuniculus [2]): 71
2 | CCCCCCCCCCCCCCCCCCOCC(COP(=O)([O-])CC[N+](C)(C)C)OC(C)=O (stereo not given) | 3.83 | 76.54 | Max aggregation response (Oryctolagus cuniculus [2]): 82
3 | CCCCCCCCCCCCCCCCOCC(COP(=O)([O-])OCCCCCCCCCC[N+](C)(C)C)OC(C)=O (stereo not given) |  | >4000 | Max aggregation response (Oryctolagus cuniculus [3]): 18; EC50 (Oryctolagus cuniculus [4]): 59 µM
4 | CCCCCCCCCCCCCCCCOCC(COP(=O)([O-])OC(C)C[N+](C)(C)C)OC(C)=O (stereo not given) | 0.28 | 1.16 | Max aggregation response (Oryctolagus cuniculus [2]): 74
5 | CCCCCCCCCCCCCCCCOCC(COP(=O)([O-])Oc1cccc(C[N+](C)(C)C)c1)OC(C)=O (stereo not given) | 0.23 | 1.36 | Max aggregation response (Oryctolagus cuniculus [5]): 64
6 | CCCCCCCCCCCCCCCCOCC(COP(=O)([O-])OCC[N+](C)(C)C)OC(C)=O (stereo not given) [PLATELET ACTIVATING FACTOR] | 0.47 | 1.25 | Max aggregation response (Oryctolagus cuniculus [6]): 71
7 | CCCCCCCCCCCCCCCCOCC(COP(=O)([O-])OCCCCCC[N+](C)(C)C)OC(C)=O (stereo not given) | 0.06 | 164.9 | EC50 (Oryctolagus cuniculus [4]): 27 µM; Max aggregation response (Oryctolagus cuniculus [7]): 35
8 | CCCCCCCCCCCCCCCCOCC(COP(=O)([O-])OCCC[N+](C)(C)C)OC(C)=O (stereo not given) | 0.57 | 1.43 | Max aggregation response (Oryctolagus cuniculus [8]): 65
9 | CCCCCCCCCCCCCCCCOCC(COP(=O)([O-])OCC(C)[N+](C)(C)C)OC(C)=O (stereo not given) | 0.47 | 0.15 | Max aggregation response (Oryctolagus cuniculus [8]): 66
10 | CCCCCCCCCCCCCCCCOCC(COP(=O)([O-])OCC(c1ccccc1)[N+](C)(C)C)OC(C)=O (stereo not given) |  | 3.93 | Max aggregation response (Oryctolagus cuniculus [5]): 69; Ratio [9]: 0.06
11 | CCCCCCCCCCCCCCCCOCC(COP(=O)([O-])OCCCC[N+](C)(C)C)OC(C)=O (stereo not given) | 0.65 | 4.84 | Max aggregation response (Oryctolagus cuniculus [10]): 68
12 | CCCCCCCCCCCCCCCCOCC(COP(=O)([O-])OCCCCCCCC[N+](C)(C)C)OC(C)=O (stereo not given) |  | >4000 | Max aggregation response (Oryctolagus cuniculus [11]): 41; EC50 (Oryctolagus cuniculus [4]): 37 µM
13 | CCCCCCCCCCCCCCCCCCOCC(COP(=O)([O-])OCC[N+](C)(C)C)OC(C)=O (stereo not given) | 1.34 | 3.17 | Max aggregation response (Oryctolagus cuniculus [12]): 75
